The results in this text go back to ChEMBL document CHEMBL4411266, “Triterpenoid Hydroxamates as HIF Prolyl Hydrolase Inhibitors” (J Nat Prod, 2018).

The source made the active and inactive calls. The calls are words filed in the database; no cut-off is given here. A value given as a limit tells only on which side of the number the result lay.

Data set [1] has as its target T1, Hypoxia-inducible factor prolyl hydroxylase (Homo sapiens, UniProt Q96KS0+Q9NXG6+Q9GZT9+Q9H6Z9). In words: Inhibition of PHD (unknown origin) expressed in mouse NIH/3T3 cells harboring HRE-driven luciferase gene assessed as transactivation of HIF1alpha after 6 hrs by luciferase reporter gene assay. The class given is cell-based. In outline: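 NIH-3T3 mouse cells stably carrying an EPO-HRE luciferase reporter (three HRE copies from the erythropoietin promoter) treated with compounds for 6 h. Cells then washed twice in PBS and lysed in Tris-phosphate pH 7.8 buffer with MgCl2, DTT, Triton X-100 and glycerol for 15 min at room temperature. Luciferase measured in the supernatant after centrifugation.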
For orientation: Reporter assays use an easily measured gene product as a stand-in for the process of interest.

For data set [2], the target named is T1, Hypoxia-inducible factor prolyl hydroxylase. In words: Inhibition of PHD (unknown origin) expressed in mouse NIH/3T3 cells harboring HRE-driven luciferase gene assessed as transactivation of HIF1alpha after 6 hrs by luciferase reporter gene assay relative to deferoxamine. The class given is cell-based. In outline: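 Mouse NIH-3T3 cells with a stably transfected EPO-HRE luciferase reporter exposed to compounds for 6 h, then washed, lysed and read for luciferase in the cleared lysate. EC50 and intrinsic relative activity (IRA) were calculated relative to 150 μM deferoxamine as reference.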

The target is the same in data set [3]. In words: Inhibition of PHD in HEK293T cells assessed as increase in HIF1alpha expression at 1 to 10 uM after 3 hrs by Western blot analysis. The class given is cell-based. In outline:
(§1)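 HEK-293T cells treated for 3 h, with DFX (100 μM) as a reference. Cell lysates were made in Tris-HCl pH 7.5/NaCl/glycerol/NP-40 buffer with protease and phosphatase inhibitors. 30 μg protein was run on 10% SDS-PAGE, blotted to PVDF and probed for HIF-1α, PHD1, PHD2 and PHD3. Detection was by HRP secondary and chemiluminescence.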
(In general: A western blot detects proteins with antibodies after separation by electrophoresis.)

Data set [4] has as its system HEK-293T. In words: Effect on PHD2 expression in HEK293T cells at 1 to 10 uM after 3 hrs by Western blot analysis. The following applies: human. Format: ADME, cell-based. In outline:
as §1

Data set [5] concerns HEK-293T. Briefly: Effect on PHD1 expression in HEK293T cells at 1 to 10 uM after 3 hrs by Western blot analysis. The class given is ADME, cell-based. The conditions noted are these: human. In outline:
as §1

The subject of data set [6] is HEK-293T. In words: Effect on PHD3 expression in HEK293T cells at 1 to 10 uM after 3 hrs by Western blot analysis. The conditions noted are these: human. The class given is ADME, cell-based. In outline: as §1
For data set [7], the target named is T1, Hypoxia-inducible factor prolyl hydroxylase. In words: Inhibition of PHD in HEK293T cells assessed as increase in HIF1alpha expression at 10 uM after 15 to 180 mins by Western blot analysis. The class given is cell-based. In outline: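 HEK-293T cells were stimulated over a time course and HIF-1α was followed by Western blot. Lysis was in NP-40 buffer with protease and phosphatase inhibitors. 30 μg protein was resolved on 10% SDS-PAGE, transferred to PVDF, and detected by HRP secondary and chemiluminescence.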

Data set [8] shares this target. In words: Inhibition of PHD in HEK293T cells assessed as increase in HIF1alpha expression at 10 uM under hypoxic condition by Western blot analysis. Format: cell-based. In outline: (§2)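 HEK-293T cells were treated under hypoxia (1% O2) or normoxia, with or without compound. HIF-1α and PHD levels were read by Western blot: NP-40 lysis, 30 μg protein on 10% SDS-PAGE, PVDF transfer, HRP secondary and chemiluminescence.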

Data set [9] relates to HEK-293T. In words: Effect on PHD2 expression in HEK293T cells at 10 uM under hypoxic condition by Western blot analysis. The class given is ADME, cell-based. The conditions noted are these: human. In outline:
as §2

In data set [10] the test system is HEK-293T. In words: Effect on PHD2 expression in HEK293T cells at 10 uM under normoxic condition by Western blot analysis. Format: ADME, cell-based. The conditions noted are these: human. In outline:
as §2

Data set [11] concerns the target T1, Hypoxia-inducible factor prolyl hydroxylase. Briefly: Inhibition of PHD in HEK293T cells assessed as increase in HIF1alpha expression at 10 uM under normoxic condition by Western blot analysis. Format: cell-based. In outline:
as §2

Data set [12] shares this target. Briefly: Inhibition of PHD in HEK293T cells assessed as increase in HIF1alpha expression at 1 to 10 uM after 6 hrs in presence of proteasome inhibitor MG132. The class given is cell-based. In outline:
(§3)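 HEK-293T cells were treated for 6 h in the presence of the proteasome inhibitor MG132. Hydroxylated HIF-1α and total HIF-1α were determined by immunoblot: 10% SDS-PAGE, PVDF transfer, HRP/chemiluminescence detection.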

Data set [13] shares this target. In words: Inhibition of PHD in HEK293T cells assessed as reduction in HIF1alpha hydroxylation at 1 to 10 uM after 6 hrs in presence of proteasome inhibitor MG132. The class given is cell-based. In outline:
as §3

Data set [14] shares this target. Briefly: Reversible inhibition of PHD (unknown origin) expressed in mouse NIH/3T3 cells harboring HRE-driven luciferase gene assessed as transactivation of HIF1alpha at 5 to 25 uM pretreated for 1 hr followed by compound washout and measured after 6 hrs by luciferase reporter gene assay. The class given is cell-based. In outline: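 NIH-3T3-EPO-Luc cells stably carry an EPO-promoter 3×HRE-luciferase reporter. Cells were pretreated 1 h, then washed or not with PBS and incubated 6 h in complete medium. Lysis was in Tris-phosphate pH 7.8/MgCl2/DTT/Triton buffer and luciferase was read in the lysate. Data are fold induction over untreated cells, means ± SD, n = 3, one-way ANOVA with Tukey's test.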

The target is the same in data set [15]. In words: Inhibition of PHD (unknown origin) expressed in mouse NIH/3T3 cells harboring HRE-driven luciferase gene assessed as transactivation of HIF1alpha at 1 to 25 uM after 6 hrs in presence of 50 uM betulinic acid by luciferase reporter gene assay. The class given is cell-based. In outline:
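NIH-3T3-EPO-Luc (3×HRE-luciferase) cells were preincubated 30 min with betulinic acid (50 μM), then treated with compound for 6 h. Cells were washed in PBS and lysed in Tris-phosphate pH 7.8 buffer, and luciferase was measured in the lysate. Data are fold induction over untreated cells, means ± SD, n = 3, one-way ANOVA with Tukey's test.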

What is called EC50 is the concentration that produces a half-maximal response.

T1 sequence (Q96KS0 whole entry, looked up): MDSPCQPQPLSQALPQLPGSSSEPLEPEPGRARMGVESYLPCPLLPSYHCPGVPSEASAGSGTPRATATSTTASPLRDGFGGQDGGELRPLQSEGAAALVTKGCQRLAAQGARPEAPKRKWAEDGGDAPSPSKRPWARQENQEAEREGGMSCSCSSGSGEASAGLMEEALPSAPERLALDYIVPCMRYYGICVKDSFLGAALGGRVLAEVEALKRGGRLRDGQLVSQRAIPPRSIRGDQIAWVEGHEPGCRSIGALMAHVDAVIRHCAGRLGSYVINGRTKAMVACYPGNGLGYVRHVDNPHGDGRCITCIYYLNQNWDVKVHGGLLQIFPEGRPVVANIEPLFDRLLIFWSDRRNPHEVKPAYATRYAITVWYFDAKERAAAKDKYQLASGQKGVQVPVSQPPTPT
T1 sequence (Q9GZT9 whole entry, looked up): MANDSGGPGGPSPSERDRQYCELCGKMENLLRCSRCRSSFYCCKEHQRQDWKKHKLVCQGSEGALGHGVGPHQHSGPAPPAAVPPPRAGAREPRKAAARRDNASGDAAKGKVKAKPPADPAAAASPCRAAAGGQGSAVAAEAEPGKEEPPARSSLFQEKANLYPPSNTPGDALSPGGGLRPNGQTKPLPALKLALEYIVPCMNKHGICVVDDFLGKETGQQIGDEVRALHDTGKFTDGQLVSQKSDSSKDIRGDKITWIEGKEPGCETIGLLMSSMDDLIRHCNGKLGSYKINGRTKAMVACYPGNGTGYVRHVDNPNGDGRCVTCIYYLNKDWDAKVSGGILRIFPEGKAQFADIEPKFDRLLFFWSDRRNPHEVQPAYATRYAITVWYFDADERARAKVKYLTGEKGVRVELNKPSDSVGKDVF
T1 sequence (Q9H6Z9 whole entry, looked up): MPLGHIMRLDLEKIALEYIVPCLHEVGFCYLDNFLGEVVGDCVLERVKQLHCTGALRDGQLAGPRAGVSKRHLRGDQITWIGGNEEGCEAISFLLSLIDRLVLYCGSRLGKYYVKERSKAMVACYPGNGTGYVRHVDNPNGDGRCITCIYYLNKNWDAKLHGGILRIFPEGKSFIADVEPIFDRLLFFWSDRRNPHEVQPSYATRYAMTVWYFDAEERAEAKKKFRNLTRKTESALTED
T1 sequence (Q9NXG6 whole entry, looked up): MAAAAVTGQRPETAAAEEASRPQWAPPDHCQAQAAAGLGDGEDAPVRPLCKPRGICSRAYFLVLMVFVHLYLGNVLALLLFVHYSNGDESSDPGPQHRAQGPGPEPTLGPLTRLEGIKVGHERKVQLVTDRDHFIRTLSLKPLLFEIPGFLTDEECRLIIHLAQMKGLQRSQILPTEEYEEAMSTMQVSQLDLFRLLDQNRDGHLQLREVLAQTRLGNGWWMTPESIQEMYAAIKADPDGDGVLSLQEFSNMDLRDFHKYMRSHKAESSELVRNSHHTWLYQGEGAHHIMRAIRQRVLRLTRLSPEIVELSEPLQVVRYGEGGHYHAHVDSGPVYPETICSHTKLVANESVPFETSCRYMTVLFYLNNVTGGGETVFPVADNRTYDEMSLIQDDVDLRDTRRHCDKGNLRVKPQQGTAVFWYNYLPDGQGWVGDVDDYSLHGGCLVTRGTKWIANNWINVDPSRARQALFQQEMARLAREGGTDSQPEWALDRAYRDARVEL

As to `CC1(C)CC[C@]2(C(=O)O)CC[C@]3(C)C(=CC[C@@H]4[C@@]5(C)C[C@@H](O)[C@H](O)C(C)(C)[C@@H]5CC[C@]43C)[C@@H]2C1` [MASLINIC ACID], in [1], the EC50 is > 50 µM.
Take `CC1(C)CC[C@]2(C(=O)NO)CC[C@]3(C)C(=CC(=O)[C@@H]4[C@@]5(C)CC[C@H](O)C(C)(C)[C@@H]5CC[C@]43C)[C@@H]2C1`: in data set [1], the EC50 turned out to be 11.4 µM. In addition, in data set [2], the Intrinsic activity amounted to 0.15.
Turning to `CC1(C)CCC2(C(=O)O)CC[C@]3(C)C(=CC(=O)[C@@H]4[C@@]5(C)CC[C@H](O)C(C)(C)[C@@H]5CC[C@]43C)[C@@H]2C1` (single isomer, unassigned), in data set [1], the EC50 is > 50 µM.
Regarding `CC1(C)[C@@H](O)CC[C@]2(C)[C@H]3C(=O)C=C4[C@@H]5C[C@@](C)(C(=O)NO)CC[C@]5(C)CC[C@@]4(C)[C@]3(C)CC[C@@H]12`, the EC50 in [1] was > 50 µM.
With `C=C(C)[C@@H]1CC[C@]2(C(=O)NO)CC[C@]3(C)C(CC[C@@H]4[C@@]5(C)CC=CC(C)(C)[C@@H]5CC[C@]43C)[C@H]12` (some centres undefined), the EC50 in [1] came out at 3.2 µM. Besides, in [2], the Intrinsic activity amounted to 0.48.
As to `CC1(C)[C@@H](O)CC[C@]2(C)[C@H]3C(=O)C=C4[C@@H]5C[C@@](C)(C(=O)O)CC[C@]5(C)CC[C@@]4(C)[C@]3(C)CC[C@@H]12` [ENOXOLONE], in data set [1], the EC50 was > 50 µM.
For the molecule `C[C@H]1[C@H](C)CC[C@]2(C(=O)NO)CC[C@]3(C)C(=CC[C@@H]4[C@@]5(C)CC/C(=N\O)C(C)(C)[C@@H]5CC[C@]43C)[C@H]12`, the EC50 in [1] amounted to 8.9 µM. Also, the Intrinsic activity in data set [2] came to 0.1.
Consider `CC1(C)CCC2(C(=O)NO)CC[C@]3(C)C(=CC[C@@H]4[C@@]5(C)CC/C(=N\O)C(C)(C)[C@@H]5CC[C@]43C)[C@@H]2C1` (single isomer, unassigned), for which the 50% effective concentration (EC50) in data set [1] was determined as 3.8 µM. For the same molecule, the Intrinsic activity in data set [2] is 0.43.
For the molecule `CC1(C)CCC2(C(=O)NO)CC[C@]3(C)C(=CC[C@@H]4[C@@]5(C)CC[C@H](O)C(C)(C)[C@@H]5CC[C@]43C)[C@@H]2C1` (single isomer, unassigned), the half-maximal effective concentration (EC50) in data set [1] was 16.4 µM. For the same molecule, the Intrinsic activity in data set [2] came out at 0.39.
On to `C[C@H]1[C@H](C)CC[C@]2(C(=O)O)CC[C@]3(C)C(=CC[C@@H]4[C@@]5(C)CC[C@H](O)C(C)(C)[C@@H]5CC[C@]43C)[C@H]12` [URSOLIC ACID], for which the EC50 in data set [1] is > 50 µM.
Turning to `C=C(C)[C@@H]1CC[C@]2(C(=O)O)CC[C@]3(C)C(CC[C@@H]4[C@@]5(C)CC[C@H](OC(=O)CC(C)(C)C(=O)O)C(C)(C)[C@@H]5CC[C@]43C)[C@H]12` (some centres undefined), the EC50 in data set [1] was > 50 µM.
For the molecule `C=C(C)[C@@H]1CC[C@]2(C(=O)NO)CC[C@]3(C)C(CC[C@@H]4[C@@]5(C)Cc6cn[nH]c6C(C)(C)[C@@H]5CC[C@]43C)[C@H]12` (some centres undefined), the EC50 in data set [1] was determined as 2.4 µM. The Intrinsic activity in [2] is 0.34.
For `C=C(C)[C@@H]1CC[C@]2(C)[C@H](CC=C3[C@@H]4CC(C)(C)CC[C@]4(C(=O)OC)CC[C@]32C)[C@@]1(C)CCC(=O)NO`, in data set [1], the EC50 is 7.5 µM. Moreover, the Intrinsic activity in data set [2] was found to be 1.19.
Regarding `C=C(C)[C@@H]1CC[C@]2(C(=O)O)CC[C@]3(C)[C@H](CC[C@@H]4[C@@]5(C)CC[C@H](O)C(C)(C)[C@@H]5CC[C@]43C)[C@@H]12` [BETULINIC ACID], the EC50 in data set [1] is > 50 µM.
For `C=C(C)[C@@H]1CC[C@]2(C(=O)NO)CC[C@]3(C)C(CC[C@@H]4[C@@]5(C)CC[C@H](O)C(C)(C)[C@@H]5CC[C@]43C)[C@@H]12` (some centres undefined), the EC50 in [1] worked out at 4.8 µM. The Intrinsic activity in [2] worked out at 0.36. Also, the inhibition result in data set [3], in data set [7], in data set [8], in [11], in data set [12] and in data set [13] was “Active” each time. Moreover, the inhibition entry in data set [14] was “Active”. Moreover, the Activity result in the data set with HEK-293T [4], in the data set on HEK-293T [5], in the data set on HEK-293T [6], in the data set on HEK-293T [9] and in the data set with HEK-293T [10] was “Non-Toxic” in each case. In data set [15], the inhibition result is “inactive”.
Regarding `C=C(C)[C@@H]1CC[C@]2(C(=O)NO)CC[C@]3(C)C(CC[C@@H]4[C@@]5(C)CC/C(=N\O)C(C)(C)[C@@H]5CC[C@]43C)[C@@H]12` (some centres undefined), the EC50 in [1] is 6.8 µM. The Intrinsic activity in data set [2] was determined as 0.31.
`CC1(C)CC[C@]2(C(=O)NO)CC[C@]3(C)C(=CC[C@@H]4[C@@]5(C)CCC(=O)OC(C)(C)[C@@H]5CC[C@]43C)[C@@H]2C1`: in data set [1], the EC50 turned out to be 5.8 µM. In addition, the Intrinsic activity in [2] amounted to 2.2.
Regarding `CC1(C)CC[C@]2(C(=O)NO)CC[C@]3(C)C(=CC[C@@H]4[C@@]5(C)C[C@@H](O)[C@H](O)C(C)(C)[C@@H]5CC[C@]43C)[C@@H]2C1`, the concentration giving a half-maximal response (EC50) in [1] was determined as 7.1 µM. In addition, in [2], the Intrinsic activity is 0.1.
Consider `C[C@H]1[C@H](C)CC[C@]2(C(=O)NO)CC[C@]3(C)C(=CC[C@@H]4[C@@]5(C)CC[C@H](O)C(C)(C)[C@@H]5CC[C@]43C)[C@H]12`, for which the EC50 in data set [1] was found to be 7.7 µM. The Intrinsic activity in [2] came to 0.17.
For `C=C(C)[C@@H]1CC[C@]2(C(=O)NO)CC[C@]3(C)C(CC[C@@H]4[C@@]5(C)Cc6cnoc6C(C)(C)[C@@H]5CC[C@]43C)[C@H]12` (some centres undefined), the EC50 in data set [1] stood at 2.6 µM. Further, the Intrinsic activity in [2] turned out to be 0.55.
In the case of `CC1(C)CCC2(C(=O)NO)CC[C@]3(C)C(=CC[C@@H]4[C@@]5(C)CC=CC(C)(C)[C@@H]5CC[C@]43C)[C@@H]2C1` (single isomer, unassigned), the EC50 in data set [1] is 5 µM. In data set [2], the Intrinsic activity was 0.16.
Regarding `CC1(C)CC[C@]2(C(=O)O)CC[C@]3(C)C(=CC[C@@H]4[C@@]5(C)CC[C@H](O)C(C)(C)[C@@H]5CC[C@]43C)[C@@H]2C1` [OLEANOLIC_ACID], the EC50 in data set [1] is > 50 µM.
